SENP7 block – SENP7 protease inhibition; recombinant SENP7, Z-RLRGG-aminoluciferin luminescence, 40 min; inhibition, % at 5 µM; Q9BQF6; AID 434973; hit rate 1.5% among 330,000;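 active = inhibition above about 50% at the single test dose, limit read from the data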
Target sequence (Q9BQF6 706-1050 limits assumed): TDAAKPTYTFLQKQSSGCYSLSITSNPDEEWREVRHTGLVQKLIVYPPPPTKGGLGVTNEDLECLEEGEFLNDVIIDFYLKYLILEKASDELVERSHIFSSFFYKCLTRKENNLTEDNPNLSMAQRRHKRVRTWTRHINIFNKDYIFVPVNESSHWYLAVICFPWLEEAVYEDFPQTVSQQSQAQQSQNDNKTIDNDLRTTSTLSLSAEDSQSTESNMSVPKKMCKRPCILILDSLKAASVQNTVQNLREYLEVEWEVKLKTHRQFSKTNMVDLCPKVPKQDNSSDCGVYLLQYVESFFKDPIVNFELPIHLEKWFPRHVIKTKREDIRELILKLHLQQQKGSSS
SENP8 block-1 – inhibitors of human SENP8 protease; inhibition, % at 20 µM; Q96LD8; AID 602440; recombinant SENP8, Nedd8 substrate fluorescence; hit rate 0.64% among 360,000; in the data active = inhibition mostly above about 40%, no sharp cut-off; inactive = mostly below about 27%
Target sequence (Q96LD8 whole entry, looked up): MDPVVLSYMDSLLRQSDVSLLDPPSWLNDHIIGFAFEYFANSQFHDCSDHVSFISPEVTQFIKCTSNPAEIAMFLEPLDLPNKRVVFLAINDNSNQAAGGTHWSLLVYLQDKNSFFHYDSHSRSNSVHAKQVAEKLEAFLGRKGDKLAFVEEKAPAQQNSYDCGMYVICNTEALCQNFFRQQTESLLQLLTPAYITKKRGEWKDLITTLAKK
SENP6 inh – blocks the human protease SENP6. Q9GZR1. Recombinant SENP6 catalytic domain, aminoluciferin luminescence. inhibition, % at 10 µM. hit rate 1.8% among 330,000. AID 2599;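 active = inhibition above about 50% at the single tested dose, limit read from the data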
SENP8 block-2 – SENP8 protease inhibition. Q96LD8. inhibition, % at 10 µM. AID 2540. hit rate 1.2% among 330,000. purified SENP8, Z-RLRGG-aminoluciferin cleavage, luminescence; in the data active = inhibition above about 50%
SENP1 FRET inh – inhibitors of human SENP1 SUMO protease catalytic domain | Q9P0U3 | hit rate 0.21% among 360,000 | inhibition, % at 10 µM | recombinant SENP1 catalytic domain, CyPet-SUMO1-YPet FRET cleavage;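 active = inhibition at least 30% at 10 µM, raw YFP signal under a set limit, fluorescence ratio 0.5 to 1.5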
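Material – human SENP1 catalytic domain · Input – SENP1 enzyme, 20 pM final · Compound dosing – single concentration of 10 µM compound, 0.5% DMSO final · Timing – enzyme reaction for 50 min at room temperature, dark · Measured by – FRET fluorescence in CFP and YFP emission channels · Control set – no-enzyme wells low, DMSO-plus-enzyme wells high control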
SENP8 confirm – human SENP8 inhibition, confirmed; shares compounds with SENP7 block; Recombinant SENP8, Z-RLRGG-aminoluciferin luminescence, 60 min; inhibition, % at 12.5 µM; hit rate 40% among 6,200; AID 488912;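 active = mean inhibition across replicates above about 50%, limit read from the data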
SENP6 confirm – confirmation of human SENP6 protease inhibitors; hit rate 58% among 6,200; AID 488915; recombinant SENP6, Z-RLRGG-aminoluciferin luminescence; shares compounds with SENP7 block; inhibition, % at 12.5 µM
SENP7 conf – human SENP7 inhibition, confirmed; shares compounds with SENP7 block; recombinant SENP7, Z-RLRGG-aminoluciferin luminescence, 40 min; inhibition, % at 12.5 µM; hit rate 69% among 6,200; AID 488917
Casp3 select – selectivity test for SENP inhibitors: human caspase-3 inhibition; shares compounds with SENP7 block; hit rate 60% among 6,200; inhibition, % at 12.5 µM; purified caspase-3, Z-DEVD-aminoluciferin luminescence, 60 min;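 active = mean inhibition above about 50%, limit read from the data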
SENP luc ctr – interferes with luciferase luminescence in SENP counter-screen; shares compounds with SENP7 block; Pre-incubated SENP8/Z-RLRGG-aminoluciferin, luciferase luminescence interference; inhibition, % at 12.5 µM; hit rate 39% among 6,200;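 active = mean inhibition above about 50% when retested at one dose, limit read from the data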
Hits are given with their value; n = inactive; x = no result shown. The list is not random: actives were taken first. Their share in the collection is about 2.5%.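 The calls were made as follows, unless noted: active = mean inhibition above about 50% in the one-dose retest (limit read from the data); inactive = the rest.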

SMILES | SENP7 block | SENP8 block-1 | SENP6 inh | SENP8 block-2 | SENP1 FRET inh | SENP8 confirm | SENP6 confirm | SENP7 conf | Casp3 select | SENP luc ctr
Cc1ccc(NC(=O)C(=O)NNC(=O)c2cccs2)cc1 | n | n | 56.8 | 55.0 | n | n | n | 78.8 | 82.8 | n
Cc1ccc2nc(N3C(=O)C(O)=C(C(=O)c4ccco4)C3c3cccs3)sc2c1 (stereo not drawn) | n | n | 74 | 53 | n | n | n | n | n | n
O=C(CCN1C(=O)c2ccccc2C1=O)c1ccccc1 | x | n | x | x | n | x | x | x | x | x
O=C(O)Cc1ccc2sc(-c3ccccc3)nc2c1 | 91 | n | 99 | 93 | n | 96 | 97 | 101 | 97 | 96
COc1ccc2cc3cc(C(=O)NCCCN4CCC(C)CC4)oc3nc2c1 | n | n | n | n | n | x | x | x | x | x
COc1ccc(/C=C/c2nc3ccccc3n2C)cc1 | 101 | n | 101 | 96 | n | 100 | 101 | 103 | 99 | 97
COc1ccc(NC(=O)c2cc(C3CCCCN3S(=O)(=O)c3cn(C)cn3)on2)c(C)c1 (stereo not drawn) | x | n | x | x | n | x | x | x | x | x
O=C(Nc1ccccc1)Nc1ncc([N+](=O)[O-])s1 | 100 | n | 99 | 97 | n | 98 | 100 | 102 | 98 | 98
C/C(CC(=O)Nc1ccccc1F)=N\NC(=O)Cc1ccc(Cl)cc1 | n | n | n | n | n | x | x | x | x | x
O=C(CNS(=O)(=O)c1ccc(Br)s1)NCCc1ccc(Cl)cc1 | n | n | n | n | n | x | x | x | x | x
CN1CCN(S(=O)(=O)c2ccc(N3CCc4ccccc4C3)nc2)CC1 | n | n | n | n | n | x | x | x | x | x
CCCOc1cc(N)ccc1C(=O)OCCN(CC)CC | n | n | n | n | n | x | x | x | x | x
O=C(c1ccco1)N1N=C(c2ccccc2O)CC1c1cccs1 (stereo not drawn) | x | n | x | x | n | x | x | x | x | x
c1ccc(Nc2ncnc3c2oc2ccccc23)cc1 | n | n | 52 | n | n | n | n | 56 | n | n
O=C1/C(=C/c2ccco2)Cc2ccccc21 | n | n | 65.7 | n | n | n | 66.8 | 90.0 | 71.6 | n
COc1ccc(Cl)cc1NC(=O)C(C)OC(=O)C1=NNC(=O)CC1 (stereo not drawn) | n | n | n | n | n | x | x | x | x | x
O=C1C(=C2SCCCS2)CC/C1=C\c1ccc(F)cc1 | 99 | n | 95 | 96 | n | n | 68 | 63 | 84 | n
O=C(Nc1ccc2c(c1)CCC2)c1cccs1 | 77.9 | n | n | 62.0 | n | 82.7 | 87.2 | 95.7 | 82.8 | 83.1
Cc1ccc2c(c1)CO[C@]21O[C@H](CCO)C[C@H](O)[C@H]1O | x | n | x | x | n | x | x | x | x | x
O=C(Nc1cc(Cl)ccc1Cl)P(=O)(O)c1ccccc1 | x | n | x | x | n | x | x | x | x | x
COc1cccc(/C=C/C(=O)Nc2ccc3c(c2)OCCO3)c1OC | 76 | n | n | 62 | n | 79 | 77 | 91 | 71 | 79
O=C(Nc1ccc(C2SCCS2)cc1)c1ccccc1 | 92.0 | n | n | 53.0 | n | n | n | n | n | n
CN(Cc1ccccc1)C(=O)CC(c1ccccc1)c1cc(Cl)ccc1O (stereo not drawn) | n | n | n | n | n | x | x | x | x | x
Cc1ccc(C(=O)Nc2ccc(Cl)cn2)cc1 | 59 | n | 75 | 59 | n | n | 64 | 90 | 78 | n
CSc1ccc(C2C(C(=O)c3ccco3)=C(O)C(=O)N2c2nnc(SC)s2)cc1 (stereo not drawn) | n | n | 75 | n | n | n | n | n | n | n
SMILES | SENP7 block | SENP8 block-1 | SENP6 inh | SENP8 block-2 | SENP1 FRET inh | SENP8 confirm | SENP6 confirm | SENP7 conf | Casp3 select | SENP luc ctr
O=C(Nc1ccnn1C1CCN(C2CCC2)CC1)c1ccccc1 | n | n | n | n | n | x | x | x | x | x
CC(C)c1ccc2oc(-c3ccc(NC(=O)c4ncn[nH]4)cc3)nc2c1 | n | n | n | n | n | x | x | x | x | x
COc1ccc(C(N)c2nccc3cc(OC)c(OC)cc23)cc1OC (stereo not drawn) | 70 | n | 75 | n | n | n | n | n | n | n
Cc1ccc(CSc2nnc(SCC(=O)N/N=C/c3c[nH]c4ccccc34)s2)cc1 | x | n | x | x | n | x | x | x | x | x
O=C(Nc1ccccc1)O[C@@H]1C[C@H]2CCCC(=O)N3CC[C@@H](C1)[C@@H]23 | x | n | x | x | n | x | x | x | x | x
N/C(=N\OC(=O)CCC1CCCC1)c1ccccn1 | 67.8 | n | 87.4 | 66.5 | n | 82.0 | 80.1 | 95.1 | 90.7 | 82.8
CN(C)c1nn(C(=O)Nc2ccc(Cl)cc2Cl)cc1-c1ccccc1 | 101.1 | n | n | n | n | n | n | n | n | n
CCn1c(O)c(N=Nc2ccc3ccccc3n2)c2ccccc21 | 97 | n | 95 | 94 | n | n | n | 98 | n | n
COc1ccc2c(c1)CCc1sc(NC(=O)c3ccco3)nc1-2 | n | n | n | n | n | x | x | x | x | x
O=C(Oc1ccc(Cl)c2cccnc12)c1cccc([N+](=O)[O-])c1 | n | n | n | n | n | x | x | x | x | x
c1ccc(-c2csc(Nc3ccc4c(c3)OCCO4)n2)cc1 | 91.2 | n | 95.5 | 90.9 | n | 94.6 | 95.3 | 100.7 | 73.5 | 84.2
N/C(=N\OC(=O)c1ccc(F)cc1)c1nonc1N | 98 | n | 96 | 94 | n | 98 | 98 | 102 | 98 | 87
Cc1ccsc1/C=C1\CCC(C2CCCC2)C1=O (stereo not drawn) | 83.2 | n | 96.8 | 85.1 | n | 76.4 | 80.9 | 92.2 | 79.7 | 69.6
COc1cccc(CNC(=O)CCC2CCCN(Cc3ccc4c(c3)CCO4)C2)c1 (stereo not drawn) | n | n | n | n | n | x | x | x | x | x
C/C(CCc1ccco1)=N\NC(=O)CNc1cccc2ccccc12 | n | n | n | n | n | x | x | x | x | x
COc1ccccc1/C=C1\SC(=O)N(CCC(=O)N2CCCCC2CCO)C1=O (stereo not drawn) | n | n | n | n | n | x | x | x | x | x
COC(=O)/C=C1/S/C(=N/NC(=O)c2ccc(OC)cc2)NC1=O | n | n | n | n | n | x | x | x | x | x
Cc1ccc(/C=C2\SC(=S)N(CCCC(=O)Nc3cccnc3)C2=O)cc1 | 61 | n | 58 | 52 | n | n | n | n | n | n
COC(=O)CCCC1=CC2=CC(=O)C(C)(OC(=O)c3cccs3)C(=O)C2=CN1C1CCCCC1 (stereo not drawn) | n | n | n | n | n | x | x | x | x | x
O=C1N/C(=C\c2ccc(O)cc2)C(=O)c2ccccc21 | 85 | n | 96 | 94 | n | 93 | 97 | 97 | 84 | n
CCC(CC)c1nnc(NC(=O)C2CSC3(C)CCC(=O)N23)s1 (stereo not drawn) | n | n | n | n | n | x | x | x | x | x
O=C(N/N=C/c1cc2c(cc1Cl)OCO2)c1cccc(Br)c1 | n | n | 51 | n | n | n | n | n | n | n

Bioassay records from PubChem BioAssay.
